Assay results: ChEMBL document CHEMBL2057142, “Discovery and optimization of novel fatty acid transport protein 1 (FATP1) inhibitors” (Bioorg Med Chem Lett, 2012); call rule not given here

Assays:
[1] = biological target: Long-chain fatty acid transport protein 1 (Mus musculus, UniProt Q60714); assay: Inhibition of mouse recombinant FATP1 acyl-coA synthetase activity using [14C]oleic acid as substrate
[2] = biological target: Long-chain fatty acid transport protein 1 (Homo sapiens, UniProt Q6PCB7); assay: Inhibition of human recombinant FATP1 acyl-coA synthetase activity using [14C]oleic acid as substrate
[3] = Metabolic stability in rat blood assessed as compound remaining after 2 hrs; format: ADME, tissue-based; details: read-out: Stability
Outline: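 Test compound incubated with rat blood for 2 h; parent compound remaining (%) measured.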

Rattus norvegicus [4] = assay: (§1) Half life in rat at 1 mg/kg, iv; format: ADME, organism-based; design: dose 1 mg/kg, route intravenous; details: in vivo, BLD = below limit of detection
Outline: (§2)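 Intravenous dosing to rats at 1 mg/kg in DMA/PG/(20% HPβCD in saline) 10:10:80; plasma pharmacokinetic parameters averaged from two rats.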

Blood = assay: Drug metabolism in rat blood assessed as 1-(2-((4-ethyl-5-((phenylamino)methyl)-4H-1,2,4-triazol-3-ylthio)methyl)benzo[d]oxazol-5-yl)propan-1-ol formation; format: ADME, tissue-based
Rattus norvegicus [5] = assay: (§3) Tmax in rat at 10 mg/kg, po; format: ADME, organism-based; design: dose 10 mg/kg, route oral; details: in vivo, BLD = below limit of detection
Outline: (§4)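 Rats dosed orally at 10 mg/kg in DMA/PG/(20% HPβCD in saline) 10:10:80; plasma levels measured, values averaged from two rats.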

[6] = Clearance in rat at 1 mg/kg, iv; format: ADME, organism-based; design: dose 1 mg/kg, route intravenous; details: in vivo; outline: as §2
Rattus norvegicus [7] = assay: (§5) Cmax in rat at 10 mg/kg, po; format: ADME, organism-based; design: dose 10 mg/kg, route oral; details: in vivo, BLD = below limit of detection; outline: as §4
Rattus norvegicus [8] = assay: (§6) AUC in rat at 10 mg/kg, po; format: ADME, organism-based, Plasma; design: dose 10 mg/kg, route oral; details: in vivo, BLD = below limit of detection; outline: as §4
[9] = Volume of distribution in rat at 1 mg/kg, iv; format: ADME, organism-based; design: dose 1 mg/kg, route intravenous; details: in vivo; outline: as §2
[10] = biological target: Long-chain fatty acid transport protein 1 (Mus musculus) (UniProt Q60714); assay: Inhibition of mouse recombinant FATP1 acyl-coA synthetase activity using [14C]oleic acid as substrate at 10 uM
Outline: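 Same radiometric acyl-CoA synthetase assay with 10 μM [1-¹⁴C] oleic acid, 0.5 mM ATP, 0.5 mM CoA, 5 mM MgCl₂ in Tris-HCl pH 7.4 buffer with Triton X-100 and DTT; test compound at 10 μM, read-out as percent inhibition of ACS activity.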

[11] = as §1; format: ADME, organism-based; design: dose 1 mg/kg, route intravenous; details: in vivo; outline: as §2
[12] = as §3; format: ADME, organism-based; design: dose 10 mg/kg, route oral; details: in vivo; outline: as §4
[13] = as §5; format: ADME, organism-based; design: dose 10 mg/kg, route oral; details: in vivo; outline: as §4
[14] = as §6; format: ADME, organism-based, Plasma; design: dose 10 mg/kg, route oral; details: plasma; outline: as §4
[15] = Oral bioavailability in rat at 10 mg/kg; format: ADME, organism-based; details: in vivo; outline: as §4
Mus musculus [16] = assay: Drug metabolism in iv dosed mouse assessed as 2-(4-ethyl-5-((phenylamino)methyl)-4H-1,2,4-triazol-3-ylthio)-N-(4-(1-hydroxypropyl)phenyl)acetamide formation after 5 mins by LC/MS/MS analysis; format: ADME, organism-based; details: in vivo
Outline: (§7)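 Compound dosed intravenously to mouse; blood sampled at 5 min and metabolites identified by LC–MS/MS analysis.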

Mus musculus [17] = assay: Drug metabolism in iv dosed mouse assessed as 2-(4-ethyl-5-((phenylamino)methyl)-4H-1,2,4-triazol-3-ylthio)acetic acid formation after 5 mins by LC/MS/MS analysis; format: ADME, organism-based; details: in vivo; outline: as §7

Sequence of Long-chain fatty acid transport protein 1 (Mus musculus, UniProt Q60714) (Q60714 whole entry): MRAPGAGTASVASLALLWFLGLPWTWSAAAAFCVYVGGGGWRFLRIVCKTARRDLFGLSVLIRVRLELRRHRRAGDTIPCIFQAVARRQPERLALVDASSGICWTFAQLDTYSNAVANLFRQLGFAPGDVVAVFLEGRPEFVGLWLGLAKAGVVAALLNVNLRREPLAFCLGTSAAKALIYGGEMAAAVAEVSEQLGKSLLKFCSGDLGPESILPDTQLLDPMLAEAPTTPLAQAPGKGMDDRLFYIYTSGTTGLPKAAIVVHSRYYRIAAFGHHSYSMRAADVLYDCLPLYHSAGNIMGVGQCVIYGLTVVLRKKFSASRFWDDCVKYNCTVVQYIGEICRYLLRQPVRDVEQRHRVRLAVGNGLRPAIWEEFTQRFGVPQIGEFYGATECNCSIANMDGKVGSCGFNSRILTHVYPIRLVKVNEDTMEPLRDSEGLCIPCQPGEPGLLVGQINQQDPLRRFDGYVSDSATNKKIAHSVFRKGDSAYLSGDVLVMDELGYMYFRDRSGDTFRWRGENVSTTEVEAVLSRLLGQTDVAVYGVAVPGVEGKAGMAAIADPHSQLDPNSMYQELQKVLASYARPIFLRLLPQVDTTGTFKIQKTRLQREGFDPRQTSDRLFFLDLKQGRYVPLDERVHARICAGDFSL
Sequence of Long-chain fatty acid transport protein 1 (Homo sapiens, UniProt Q6PCB7) (Q6PCB7 whole entry): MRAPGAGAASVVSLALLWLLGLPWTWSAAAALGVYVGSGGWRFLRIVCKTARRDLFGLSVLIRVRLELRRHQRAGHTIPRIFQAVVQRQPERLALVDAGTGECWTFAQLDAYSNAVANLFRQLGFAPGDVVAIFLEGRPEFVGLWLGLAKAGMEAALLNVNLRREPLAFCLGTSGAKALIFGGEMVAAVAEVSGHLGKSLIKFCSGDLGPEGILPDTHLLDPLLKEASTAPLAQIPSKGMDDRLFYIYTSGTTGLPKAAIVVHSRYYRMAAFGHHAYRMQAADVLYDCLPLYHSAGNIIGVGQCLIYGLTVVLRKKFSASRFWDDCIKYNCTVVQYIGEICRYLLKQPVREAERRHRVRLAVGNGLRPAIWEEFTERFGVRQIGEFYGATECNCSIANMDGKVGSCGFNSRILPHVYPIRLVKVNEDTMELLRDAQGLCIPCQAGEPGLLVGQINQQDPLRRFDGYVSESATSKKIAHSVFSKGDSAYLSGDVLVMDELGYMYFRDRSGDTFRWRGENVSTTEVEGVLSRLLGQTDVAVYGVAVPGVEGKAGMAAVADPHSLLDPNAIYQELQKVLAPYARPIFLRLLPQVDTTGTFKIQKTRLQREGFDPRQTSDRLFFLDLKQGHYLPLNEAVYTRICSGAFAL
Sequence of Long-chain fatty acid transport protein 1 (Mus musculus) (Q60714 whole entry, looked up): as the sequence (Q60714 whole entry) above

Structure (SMILES)	IC50 [1] [nM]	IC50 [2] [nM]	further results
CCn1c(CNc2ccccc2)nnc1SCC(=O)Nc1ccc(S(C)(=O)=O)cc1	> 10000	> 1000	
CCOC(=O)c1ccc2c(c1)CCN2C(=O)CSc1nnc(CNc2ccccc2)n1CC	> 10000	> 1000	
CCn1c(CNc2ccccc2)nnc1SCc1nc2ccc(Cl)cc2o1	5400	> 1000	
CCn1c(CNc2ccccc2)nnc1SCC(=O)Nc1ccc(C(C)=O)cc1		> 1000	inhibition [10]: 63%
CCC(O)c1ccc2oc(CSc3nnc(CNc4ccccc4)n3CC)nc2c1 (stereo not drawn)	3700	> 1000	remaining at 2 h [3]: 80%
CCOC(=O)c1ccc2c(c1)CCCN2C(=O)CSc1nnc(CNc2ccccc2)n1CC	2900	> 1000	
CCn1c(CNc2ccccc2)nnc1SCC(=O)Nc1ccc(C(=O)N(C)C)cc1	> 10000	> 1000	
CCn1c(CNc2ccccc2)nnc1SCC(=O)Nc1ccc(C(=O)O)cc1	> 10000	> 1000	
CCC(=O)c1ccc(N(CC)C(=O)CSc2nnc(CNc3ccccc3)n2CC)cc1	> 10000	> 1000	
CCn1c(CNc2ccccc2)nnc1SCC(=O)Nc1ccc(C#N)cc1	5100	> 1000	
CCOC(=O)c1cccc(NC(=O)CSc2nnc(CNc3ccccc3)n2CC)c1	2900	> 1000	
CCn1nnc(-c2ccc(NC(=O)CSc3nnc(CNc4ccccc4)n3CC)cc2)n1	> 10000	> 1000	
CCn1c(CNc2ccccc2)nnc1SCC(=O)Nc1ccc(OC)cc1	> 10000	> 1000	
CCn1c(CNc2ccccc2)nnc1SCc1nc2cc(Cl)ccc2o1	2300	> 1000	remaining at 2 h [3]: 92%
CCc1ccc2oc(CSc3nnc(CNc4ccccc4)n3CC)nc2c1	1800	> 1000	
CCn1c(CNc2ccccc2)nnc1SCc1nc2ccccc2o1	> 10000	> 1000	
CCn1c(CNc2ccccc2)nnc1SCc1nc2cc(F)ccc2o1	7800	> 1000	
CCn1c(CNc2ccccc2)nnc1SCc1nc2cc(OC)ccc2o1	2700	> 1000	
CCn1c(CNc2ccccc2)nnc1SCC(=O)Nc1ccc(C(=O)NC)cc1	> 10000	> 1000	
CCn1c(CNc2ccccc2)nnc1SCC(=O)Nc1ccc(Cl)cc1	> 10000	> 1000	
C=CCn1c(CNc2ccccc2)nnc1SCC(=O)Nc1ccc(OC)cc1	> 10000	6600	
CCn1c(CNc2ccccc2)nnc1SCc1nc2cc(C)ccc2o1	> 10000	> 1000	
CCNC(=O)c1ccc(NC(=O)CSc2nnc(CNc3ccccc3)n2CC)cc1	> 10000	> 1000	
CC/C(=N/OC)c1ccc2oc(CSc3nnc(CNc4ccccc4)n3CC)nc2c1	> 10000	> 1000	
CCOC(=O)c1ccc(NC(=O)CSc2nnc(CSCc3ccccc3)n2CC)cc1	> 10000	7600	
CCn1c(CNc2ccccc2)nnc1SCC(=O)Nc1ccccc1	> 10000	> 1000	
CCn1c(CNc2ccccc2)nnc1SCC(=O)Nc1ccc(C(=O)c2ccccc2)cc1	> 10000	> 1000	
CCn1c(CNc2ccccc2)nnc1SCC(=O)Nc1ccc(C(=O)OC(C)(C)C)cc1	> 10000	> 1000	

The remaining compounds from weak to strong by IC50 [2], led by results:

IC50 [1] [nM]	IC50 [2] [nM]	Structure (SMILES)	further results
11900	1670	CCC(=O)c1ccc2oc(CS(=O)(=O)c3nnc(CNc4ccccc4)n3CC)nc2c1	remaining at 2 h [3]: 44%
1200	900	CCC(=O)c1ccc2nc(CSc3nnc(CNc4ccccc4)n3CC)oc2c1	remaining at 2 h [3]: 35%
840	680	CCOC(=O)c1ccc2oc(CSc3nnc(CNc4ccccc4)n3CC)nc2c1	remaining at 2 h [3]: 0%
520	600	CCn1c(CNc2ccccc2)nnc1SCc1nc2cc(C(=O)C(C)C)ccc2o1	remaining at 2 h [3]: 42%
2000	580	CCC(=O)c1ccc(N(C)C(=O)CSc2nnc(CNc3ccccc3)n2CC)cc1	remaining at 2 h [3]: 1.9%
	540	CCn1c(CNc2ccccc2)nnc1SCC(=O)Nc1ccc(C(=O)OC)cc1	inhibition [10]: 56%
1000	400	CCC(=O)c1ccc(NC(=O)CSc2nnc(CNc3ccccc3)n2CC)cc1	remaining at 2 h [3]: 28%; Drug metabolism (Mus musculus [16]): Active; Drug metabolism (Mus musculus [17]): Active
1500	400	CCC(=O)c1ccc(NC(=O)CSc2nnc(CNc3ccccc3)n2CC)cn1	
360	360	CCn1c(CNc2ccccc2)nnc1SCc1nc2cc(C(F)(F)F)ccc2o1	half-life [11]: 73.8 min; Tmax [12]: 19.8 min; clearance [6]: 56 mL/min/kg; Cmax [13]: 220 ng/mL; AUC [14]: 280 ng·h/mL; bioavailability [15]: 9.2%; Vd [9]: 1.86 L/kg
1100	330	CCOC(=O)c1ccc(NC(=O)CSc2nnc(CNc3ccccc3)n2CC)cc1	
200	260	CC/C(=N/O)c1ccc2oc(CSc3nnc(CNc4ccccc4)n3CC)nc2c1	remaining at 2 h [3]: 100%
1100	230	CCCC(=O)c1ccc(NC(=O)CSc2nnc(CNc3ccccc3)n2CC)cc1	
360	190	CCC(=O)c1ccc2oc(CSc3nnc(CNc4ccccc4)n3CC)nc2c1	remaining at 2 h [3]: 8.9%; t1/2 (Rattus norvegicus [4]): BLD; Drug metabolism (Blood): Active; Tmax (Rattus norvegicus [5]): BLD; clearance [6]: 378 mL/min/kg; Cmax (Rattus norvegicus [7]): BLD; AUC (Rattus norvegicus [8]): BLD; Vd [9]: 2.69 L/kg
91	100	CCn1c(CNc2ccccc2)nnc1SCc1nc2cc(OC(F)(F)F)ccc2o1	remaining at 2 h [3]: 100%; half-life [11]: 61.2 min; Tmax [12]: 19.8 min; clearance [6]: 52 mL/min/kg; Cmax [13]: 190 ng/mL; AUC [14]: 200 ng·h/mL; bioavailability [15]: 5.4%; Vd [9]: 1.73 L/kg
